Test results from ChEMBL document CHEMBL1795310, “Novel agmatine and agmatine-like peptidomimetic inhibitors of the West Nile virus NS2B/NS3 serine protease” (Eur J Med Chem, 2011).
Calls of active or inactive are those of the source. No cut-off for these calls is given here.

Experiments:
[1] = Inhibition of West Nile virus NS2B-NS3 serine protease preincubated for 1 hr before addition of Pyr-RTKR-AMC fluorogenic substrate by measuring fluorescence every 45 seconds for 1 hr by fluorescence assay
Procedure, shortened: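 WNV NS2B/NS3 protease (20 nM) preincubated with varying inhibitor concentrations 1 h at 25 °C in pH 8.0 buffer (10 mM Tris–HCl, 1 mM CHAPS, 20% v/v glycerol). Pyr-RTKR-AMC added to 20 μM final. Fluorescence (ex 355/em 460 nm) read at 37 °C every 45 s for 1 h. Duplicates. IC50 from sigmoidal fit of initial velocity vs log[inhibitor]. Nona-D-Arg-NH2 as positive control.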

[2] = molecular target: Prothrombin (Homo sapiens) (UniProt P00734); experiment: Inhibition of thrombin assessed as fluorescence intensity at 100 uM pretreated for 1 hr before substrate addition measured every 45 seconds for 1 hr
Procedure, shortened: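 Assay run with a commercial AFC thrombin kit. Thrombin (40 nM) incubated with inhibitor 1 h at 25 °C in kit reaction buffer, then AFC substrate added. Fluorescence (ex 380/em 500 nm) read at 25 °C. NAPAP served as positive control.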

[3] = Competitive inhibition of West Nile virus NS2B-NS3 serine protease assessed as rate of Pyr-RTKR-AMC hydrolysis every 45 seconds for 1 hr by Lineweaver-Burk plot analysis
Procedure, shortened: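 Inhibitor at 0, 5, 10, 20, 40 and 70 μM preincubated with protease (20 nM) 1 h at 25 °C, pH 8.0 (10 mM Tris–HCl, 1 mM CHAPS, 20% v/v glycerol). Pyr-RTKR-AMC then added at 10–500 μM (seven levels). Hydrolysis followed at 37 °C, ex 355/em 460 nm. Ki from non-linear regression with a competitive inhibition model, alongside a 1/V vs 1/S plot.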

CC(=O)N[C@@H](CCCCN)C(=O)N[C@@H](CCCCN)C(=O)NCCCCNC(=N)N
IC50 [1]: 18.2 µM | Activity [2]: inactive

N=C(N)NCCNC(=O)[C@H](CCCCN)NC(=O)[C@H](CCCCN)NC(=O)Cc1ccc(-c2ccccc2)cc1
IC50 [1]: > 100 µM

N=C(N)NCCCNC(=O)[C@H](CCCCN)NC(=O)[C@H](CCCCN)NC(=O)Cc1ccc(-c2ccccc2)cc1
IC50 [1]: > 100 µM

N=C(N)NC[C@H]1CCN(C(=O)[C@H](CCCCN)NC(=O)[C@H](CCCCN)NC(=O)Cc2ccc(-c3ccccc3)cc2)C1
IC50 [1]: > 100 µM

N=C(N)NC1CCC(NC(=O)[C@H](CCCCN)NC(=O)[C@H](CCCCN)NC(=O)Cc2ccc(-c3ccccc3)cc2)CC1 (stereo partly drawn)
IC50 [1]: > 100 µM

N=C(N)NC/C=C/CNC(=O)[C@H](CCCCN)NC(=O)[C@H](CCCCN)NC(=O)Cc1ccc(-c2ccccc2)cc1
IC50 [1]: 61.2 µM

N=C(N)NC[C@@H]1CCN(C(=O)[C@H](CCCCN)NC(=O)[C@H](CCCCN)NC(=O)Cc2ccc(-c3ccccc3)cc2)C1
IC50 [1]: 20 µM

N=C(N)NCCCCCNC(=O)[C@H](CCCCN)NC(=O)[C@H](CCCCN)NC(=O)Cc1ccc(-c2ccccc2)cc1
IC50 [1]: > 100 µM

N=C(N)NCC1CCN(C(=O)[C@H](CCCCN)NC(=O)[C@H](CCCCN)NC(=O)Cc2ccc(-c3ccccc3)cc2)CC1
IC50 [1]: > 100 µM

N=C(N)NCCCCNC(=O)[C@H](CCCCN)NC(=O)[C@H](CCCCN)NC(=O)Cc1ccc(-c2ccccc2)cc1
Ki [3]: 2.05 µM | IC50 [1]: 4.7 µM | Activity [2]: inactive
